In ChEMBL document CHEMBL1141436, “Inhibitory effects of diterpenoid alkaloids on the growth of A172 human malignant cells” (J Nat Prod, 2007):
Values after ≈ are worked out from the molar mass of the structure shown.

Tests used:
[1] = Growth inhibition of human A172 cells after 6 days; assay type: functional, cell-based; settings: a 172
[2] = Cytotoxicity against human A172 cells after 6 days; assay type: functional, cell-based, A 172
In short: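 A172 glioma cells in high-glucose DMEM with 10% heat-inactivated FBS and penicillin/streptomycin, seeded at 5 × 10^3 cells/mL (1 mL/well). After 24 h, alkaloids were added from fresh 1 mg/mL DMSO stocks (final DMSO ≤0.5%; controls DMSO-matched). Total cell number counted by particle counter after 6 days. IC50 (50% inhibition vs untreated) taken from dose–response curves; mean ± SD, ≥3 independent experiments.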

[3] = Homo sapiens, A 172, 144 h, read-out: IC50

Row | SMILES | relative cell growth [1] | IC50 ([2]; a 172) | IC50 [2, 3]
1 | C=C1[C@H]2C[C@H]3C4N5C[C@]6(C)CCC[C@]47[C@H]([C@H]2OC(=O)c2ccccc2)C3(C[C@]5(OC(=O)c2ccccc2)[C@H]67)[C@@H]1O | 0.76 | 1.3 µg/mL (≈ 2.42 µM) | 
2 | C=C1[C@H]2C[C@H]3C4N5C[C@]6(C)CCC[C@]47[C@H]([C@H]2OC(=O)/C=C/c2ccccc2)C3(C[C@]5(O)[C@H]67)[C@@H]1O | 0.49 |  | 0.89 µg/mL (≈ 1.94 µM)
3 | C=C1[C@H]2C[C@H]3C4N5C[C@]6(C)CCC[C@]47[C@H]([C@H]2OC(=O)c2ccc(OC)cc2)C3(C[C@]5(O)[C@H]67)[C@@H]1O | 0.23 |  | 1.3 µg/mL (≈ 2.8 µM)
4 | C=C1[C@H]2C[C@H]3C4N5C[C@]6(C)CCC[C@]47[C@H]([C@H]2O)C3(C[C@]5(OC(=O)/C=C/c2ccccc2)[C@H]67)[C@@H]1O | 0.97 |  | 
5 | C=C1[C@H]2C[C@H]3C4N5C[C@]6(C)CCC[C@]47[C@H]([C@H]2O)C3(C[C@]5(OC(=O)c2ccccc2)[C@H]67)[C@@H]1O | 0.93 |  | 
6 | C=C1[C@H]2C[C@H]3C4N5C[C@]6(C)CCC[C@]47[C@H]([C@H]2O)C3(C[C@]5(OC(=O)c2ccc(OC)cc2)[C@H]67)[C@@H]1O | 0.99 |  | 
7 | C=C1[C@H]2C[C@H]3C4N5C[C@]6(C)CCC[C@]47[C@H]([C@H]2OC(=O)c2cccc(C(F)(F)F)c2)C3(CC5[C@H]67)[C@@H]1O | 0.6 |  | 
8 | C=C1[C@H]2C[C@H]3C4N(Cc5ccccc5)C[C@]5(C)CCC[C@]46[C@H]([C@H]2O)C3(CC(=O)[C@H]56)[C@@H]1OCc1ccccc1 (some centres not stated) | 1.04 |  | > 5 µg/mL
9 | C=C1[C@@H](O)[C@]23C[C@@H]1[C@@H](OC(=O)c1ccccc1)C[C@H]2[C@@]12C4C3C[C@@H]1[C@@](C)(CC[C@H]2O)CN4CC | 0.82 |  | 
10 | C=C1[C@@H](O)[C@]23C[C@@H]1[C@@H](OC(=O)c1ccc(OC)cc1)C[C@H]2[C@@]12C4C3C[C@@H]1[C@@](C)(CC[C@H]2O)CN4CC | 0.84 |  | 
11 | C=C1[C@@H](O)[C@]23C[C@@H]1[C@@H](OC(C)=O)C[C@H]2[C@@]12C4C3C[C@@H]1[C@@](C)(CC[C@H]2O)CN4CC | 0.66 |  | 5.6 µg/mL (≈ 13.9 µM)
12 | COC[C@]12CC[C@H](O)[C@]34C(NC1)[C@@](O)([C@@H](OC)[C@H]23)[C@@]1(O)C[C@H](OC)[C@H]2C[C@@H]4[C@@H]1[C@H]2OC | 0.93 |  | 
13 | COC[C@]12CC[C@H]3OC1NC1[C@@]34[C@@H]3C[C@H]5[C@H](OC)[C@@H]3[C@](O)(C[C@@H]5OC)[C@]1(O)[C@@H](OC)[C@H]24 | 1.14 |  | 
14 | C=C1[C@H]2C[C@H]3C4N5C[C@]6(C)CCC[C@]47[C@H]([C@H]2OC(=O)c2cccc(C(F)(F)F)c2)C3(C[C@]5(O)[C@H]67)[C@@H]1O | 0.58 |  | 
15 | COC[C@]12CC[C@H]3OC1NC1[C@@]34[C@@H]3C[C@H]5[C@H](O)[C@@H]3[C@](O)(C[C@@H]5OC)[C@]1(O)[C@@H](OC)[C@H]24 | 1.04 |  | 
16 | CCN1C[C@]2(COC)CC[C@H](OC)[C@]34C1[C@@](O)([C@@H](OC)[C@H]23)[C@@]1(O)C[C@H](OC)[C@H]2C[C@@H]4[C@@H]1[C@H]2OC(C)=O | 0.99 |  | 
17 | C=C1[C@H]2C[C@H]3C4N5C[C@]6(C)CCC[C@]47[C@H]([C@H]2O)C3(C[C@]5(O)[C@H]67)[C@@H]1OC(=O)c1ccc(OC)c(OC)c1 | 0.97 |  | 2.9 µg/mL (≈ 5.88 µM)
18 | CCN1C[C@]2(COC)CC[C@H](O)[C@]34C1[C@@](O)([C@@H](OC)[C@H]23)[C@@]1(O)C[C@H](OC)[C@H]2C[C@@H]4[C@@H]1[C@H]2OC(C)=O | 1.11 |  | 
19 | C=C1[C@H]2C[C@H]3C4N(Cc5ccccc5)C[C@]5(C)CCC[C@]46[C@H]([C@H]2O)C3(CC(=O)[C@H]56)[C@@H]1O (some centres not stated) | 1.01 |  | 

Row | SMILES | relative cell growth [1] | IC50 ([2]; a 172) | IC50 [2, 3]
20 | C=C1[C@H]2C[C@H]3C4N5C[C@]6(C)CCC[C@]47[C@H]([C@H]2O)C3(C[C@]5(OC(=O)c2ccc(OC)c(OC)c2)[C@H]67)[C@@H]1O | 0.84 |  | 3.7 µg/mL (≈ 7.5 µM)
21 | C=C1[C@H]2C[C@H]3C4N5C[C@]6(C)CCC[C@]47[C@H]([C@H]2O)C3(C[C@]5(OC(=O)c2cccc(C(F)(F)F)c2)[C@H]67)[C@@H]1O | 1.04 |  | 
22 | COC[C@]12CC[C@H](O)[C@]34C(NC1)[C@@](O)([C@@H](OC)[C@H]23)[C@@]1(O)C[C@H](OC)[C@H]2C[C@@H]4[C@@H]1[C@H]2O | 0.9 |  | 
23 | C=C1[C@H]2C[C@H]3C4N5C[C@]6(C)CCC[C@]47[C@H]([C@H]2O)C3(C[C@]5(OC(=O)c2ccc([N+](=O)[O-])cc2)[C@H]67)[C@@H]1O | 0.96 |  | 
24 | C=C1[C@H]2C[C@H]3C4N5C[C@]6(C)CCC[C@]47[C@H]([C@H]2OC(=O)c2ccc(OC)c(OC)c2)C3(C[C@]5(O)[C@H]67)[C@@H]1O | 0.47 |  | 1.2 µg/mL (≈ 2.43 µM)
25 | C=C1[C@@H](O)[C@]23C[C@@H]1[C@@H](OC(=O)c1ccc(OC)c(OC)c1)C[C@H]2[C@@]12C4C3C[C@@H]1[C@@](C)(CC[C@H]2O)CN4CC | 0.97 |  | 
26 | C=C1[C@@H](OC(C)=O)[C@]23C[C@@H]1[C@@H](OC(C)=O)C[C@H]2[C@@]12C4C3C[C@@H]1[C@@](C)(CC[C@H]2O)CN4CC | 1.03 |  | 
27 | C=C1[C@@H](OC(C)=O)[C@]23C[C@@H]1[C@@H](OC(C)=O)C[C@H]2[C@@]12C4C3C[C@@H]1[C@@](C)(CC[C@H]2OC(C)=O)CN4CC | 1.02 |  | > 5 µg/mL
28 | C=C1[C@H]2C[C@H]3C4N5C[C@]6(C)CCC[C@]47[C@H]([C@H]2OC(=O)c2ccc([N+](=O)[O-])cc2)C3(C[C@]5(O)[C@H]67)[C@@H]1O | 0.22 |  | 1.5 µg/mL (≈ 3.13 µM)
29 | CCN1C[C@]2(COC)[C@H](O)C[C@H](OC)[C@]34C1C([C@H](OC)[C@H]23)[C@]1(OC)[C@H]2[C@@H](OC(=O)c3ccc(OC)cc3)[C@](O)(C[C@H]24)[C@@H](OC)[C@@H]1O [ALJESACONITINE A] | 0.93 |  | 
30 | C=C1[C@@H](OC(C)=O)[C@]23C[C@@H]1[C@@H](O)C[C@H]2[C@@]12C4C3C[C@@H]1[C@@]1(C)CC[C@H]2OC1N4CC [DEHYDROLUCIDUSCULINE] | 1.18 |  | > 5 µg/mL
31 | CCN1C[C@]2(C)CC[C@H](OC)[C@@]34C1[C@@]1(OCO[C@@]15C[C@H](OC)[C@H]1C[C@@H]3[C@@H]5[C@H]1O)[C@@H](O)[C@H]24 [DELPHELINE] | 1.1 |  | 
32 | CCN1C[C@]2(COC)CC[C@H](OC)[C@]34C1C([C@H](OC)[C@H]23)[C@]1(OC(C)=O)[C@H]2[C@@H](OC(=O)c3ccccc3)[C@](O)(C[C@H]24)[C@@H](OC)[C@@H]1O [DEOXYACONITINE] | 0.99 |  | 
33 | CCN1C[C@]2(COC)CC[C@H](OC)[C@]34C1C([C@H](OC)[C@H]23)[C@]1(OC(C)=O)[C@H]2[C@@H](OC(=O)c3ccc(OC)cc3)[C@](O)(C[C@H]24)[C@@H](OC)[C@@H]1O [DEOXYJESACONITINE] | 0.97 |  | 
34 | COC[C@]12CN(C)C3C4[C@H](OC)[C@H]1[C@@]3([C@@H](OC)C[C@H]2O)[C@@H]1C[C@@]2(O)[C@H](OC(=O)c3ccccc3)[C@@H]1[C@]4(OC)[C@@H](O)[C@@H]2OC [HOKBUSINE A] | 1.03 |  | 
35 | COC[C@@]12CC[C@H](OC)[C@]34C(C([C@H](OC)[C@H]13)[C@]1(OC(C)=O)[C@H]3[C@@H](OC(=O)c5ccccc5)[C@](O)(C[C@H]34)[C@@H](OC)[C@@H]1O)N(C)C2 [HYPACONITINE] | 1.08 |  | 
36 | C=C1[C@H]2C[C@H]3C4N5C[C@]6(C)CCC[C@]47[C@H]([C@H]2O)C3(CC5[C@H]67)[C@@H]1O [KOBUSINE] | 0.76 |  | > 5 µg/mL
37 | C=C1[C@H]2C[C@H]3C4N5C[C@]6(C)CCC[C@]47[C@H]([C@H]2O)C3(C[C@]5(O)[C@H]67)[C@@H]1O [PSEUDOKOBUSINE] | 0.84 |  | > 5 µg/mL
38 | CC(=O)O[C@H]1C[C@H]2C3C4C[C@@H]5[C@@]6(C)CC[C@H](OC(C)=O)[C@@]5(C4N(C)C6)[C@@H]3[C@H]1[C@@]1(CO1)[C@H]2O (some centres not stated) [YESOXINE] | 1.01 |  | > 5 µg/mL
